Test [1] relates to Human betaherpesvirus 5. The test can be described thus: The concentration required to reduce virus plaque formation by 50% was measured on AD-169 strains of human cytomegalovirus. It is filed as functional, organism-based.
The test system of test [2] is HEL. The test can be described thus: The minimum cytotoxic concentration was measured on Human Embryonic Lung (HEL) cells. Format: functional. An outline of the steps: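 Minimum toxic concentration is the lowest concentration giving a microscopically detectable change in morphology of normal HEL cells. Duplicate assays.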
For test [3], the system named is Human alphaherpesvirus 3. As to the kind of experiment: The concentration required to reduce virus plaque formation by 50% was measured on OKA strain of VZV expressing viral thymidine kinase(TK+). It is filed as functional, organism-based.
The subject of test [4] is Human immunodeficiency virus 2. The test can be described thus: Concentration of the required to protect CEM cells of Human T-lymphocyte against Cytopathogenicity of HIV-2 by 50%. Format: functional, organism-based. The following applies: Human immunodeficiency virus 2, CCRF-CEM. A digest of the protocol:
(§1)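 CEM cells at 4 × 10⁵ cells/mL infected with HIV-1 (IIIB) or HIV-2 (ROD) at ~100 CCID₅₀/mL, then mixed with serial compound dilutions. Giant cell formation scored microscopically after 4 days. Triplicate assays.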
On the technique in general: Protection from cytopathic effect is a common read-out in antiviral testing.

Test [5] relates to Human alphaherpesvirus 3. The test can be described thus: The concentration required to reduce virus plaque formation by 50% was measured on YS strain of VZV expressing viral thymidine kinase(TK+). It is filed as functional, organism-based.
Test [6] concerns HEL. The test can be described thus: The concentration required to reduce cell growth by 50% was measured on Human Embryonic Lung (HEL) cells. Format: functional. A digest of the protocol:
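HEL fibroblasts seeded at 5 × 10³ cells/well and grown 24 h, then given compound dilutions in duplicate. Cells counted with a Coulter counter after 3 days at 37 °C in 5% CO₂.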

Test [7] has as its system Human betaherpesvirus 5. As to the kind of experiment: The concentration required to reduce virus plaque formation by 50% was measured on Davis strains of human cytomegalovirus. Format: functional, organism-based.
Test [8] relates to Human alphaherpesvirus 3. As to the kind of experiment: The concentration required to reduce virus plaque formation by 50% was measured on YS/Rstrain of VZV expressing viral thymidine kinase(TK-). It is filed as functional, organism-based.
In test [9] the test system is Human immunodeficiency virus 1. The test can be described thus: Concentration of the required to protect CEM cells of Human T-lymphocyte against Cytopathogenicity of HIV-1(III-B) by 50%. It is filed as functional, organism-based. The conditions noted are these: Human immunodeficiency virus 1, CCRF-CEM. A digest of the protocol:
as §1

For test [10], the system named is Human alphaherpesvirus 3. The test can be described thus: The concentration required to reduce virus plaque formation by 50% was measured on 07/1 strain of VZV expressing viral thymidine kinase(TK-). Format: functional, organism-based.
For a further test, the system named is CCRF-CEM. As to the kind of experiment: The concentration required to reduce 50% cell viability on CEM cells of Human T-lymphocyte. It is filed as functional. An outline of the steps: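 Uninfected CEM cells exposed to compound dilutions. Triplicate assays.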

We go through 15 compounds from ChEMBL document CHEMBL1132117, “Novel potential agents for human cytomegalovirus infection: synthesis and antiviral activity evaluation of benzothiadiazine dioxide acyclonucleosides” (J Med Chem, 1999).

As a reminder, the IC50 is the point on the concentration scale where inhibition reaches its midpoint. High values mean lower potency, low ones higher potency. By EC50 is commonly meant the concentration that produces a half-maximal response. The low end stands for higher potency in that assay, the high end for lower potency in that assay. For orientation: CC50 means the concentration that lowers cell viability or growth by half. A low value points to greater toxicity to the cells.

The structures appear in SMILES notation. ≈ marks a conversion by molar mass, not a printed value.

On to `O=C1c2ccccc2NS(=O)(=O)N1COCCO`, for which the IC50 in the test with Human betaherpesvirus 5 [1], in the test on Human alphaherpesvirus 3 [3], in the test on Human alphaherpesvirus 3 [5], in the test with Human betaherpesvirus 5 [7], in the test on Human alphaherpesvirus 3 [8] and with Human alphaherpesvirus 3 [10] was > 50 µg/mL throughout. In addition, the MCC with HEL [2] was > 50 µg/mL. Further, the EC50 in test [4] and in test [9] was > 40 µg/mL in each case. The CC50 is 160 µg/mL (≈ 588 µM) in the test on HEL [6] and > 200 µg/mL in the test with CCRF-CEM.
For the compound `O=C1c2ccccc2NS(=O)(=O)N1Cc1ccccc1`, the IC50 in the test on Human betaherpesvirus 5 [1] was > 20 µg/mL; with Human alphaherpesvirus 3 [3], > 50 µg/mL; in the test on Human alphaherpesvirus 3 [5], > 50 µg/mL; in the test with Human betaherpesvirus 5 [7], > 20 µg/mL; with Human alphaherpesvirus 3 [8] it was > 50 µg/mL; in the test with Human alphaherpesvirus 3 [10], 48 µg/mL (≈ 166 µM). The MCC in the test on HEL [2] worked out at 50 µg/mL. Further, the EC50 in test [4] and in test [9] was > 200 µg/mL throughout. Moreover, the CC50 was > 50 µg/mL in the test on HEL [6] and > 200 µg/mL in the test on CCRF-CEM.
For the compound `CC(=O)OCCOCN1c2ccccc2C(=O)NS1(=O)=O`, the IC50 with Human betaherpesvirus 5 [1], in the test with Human alphaherpesvirus 3 [3], in the test with Human alphaherpesvirus 3 [5], in the test with Human betaherpesvirus 5 [7], in the test with Human alphaherpesvirus 3 [8] and in the test with Human alphaherpesvirus 3 [10] was > 50 µg/mL throughout. The MCC with HEL [2] is > 50 µg/mL. For the same compound, the EC50 in test [4] and in test [9] was > 200 µg/mL throughout. Further, the cytotoxic concentration (CC50) with HEL [6] and with CCRF-CEM was > 200 µg/mL each time.
Regarding `CC(=O)OCCOCN1C(=O)c2ccccc2NS1(=O)=O`, the IC50 in the test with Human betaherpesvirus 5 [1], in the test with Human alphaherpesvirus 3 [3], with Human alphaherpesvirus 3 [5], in the test on Human betaherpesvirus 5 [7], with Human alphaherpesvirus 3 [8] and in the test on Human alphaherpesvirus 3 [10] was > 50 µg/mL in each case. The MCC in the test with HEL [2] is > 50 µg/mL. For the same compound, the EC50 in test [4] and in test [9] was > 200 µg/mL throughout. Also, the CC50 with HEL [6] and in the test with CCRF-CEM was > 200 µg/mL throughout.
On to `O=C1NS(=O)(=O)N(COCc2ccccc2)c2ccccc21`, for which the IC50 in the test with Human betaherpesvirus 5 [1], with Human alphaherpesvirus 3 [3], with Human alphaherpesvirus 3 [5], in the test on Human betaherpesvirus 5 [7], in the test on Human alphaherpesvirus 3 [8] and in the test with Human alphaherpesvirus 3 [10] was > 50 µg/mL throughout. Also, the MCC in the test on HEL [2] is > 50 µg/mL. Also, the EC50 in [4] and in [9] was > 40 µg/mL in each case. Further, the CC50 is > 50 µg/mL with HEL [6] and > 200 µg/mL in the test with CCRF-CEM.
On to `CC(=O)OCCOCN1c2ccccc2C(=O)N(Cc2ccccc2)S1(=O)=O`, for which the IC50 was > 20 µg/mL in the test with Human betaherpesvirus 5 [1]; 42 µg/mL (≈ 104 µM) in the test on Human alphaherpesvirus 3 [3]; > 50 µg/mL in the test with Human alphaherpesvirus 3 [5]; > 50 µg/mL with Human betaherpesvirus 5 [7]; > 20 µg/mL in the test with Human alphaherpesvirus 3 [8]; 44 µg/mL (≈ 109 µM) in the test with Human alphaherpesvirus 3 [10]. The same compound gave an MCC with HEL [2] of 50 µg/mL. The EC50 in [4] and in test [9] was > 40 µg/mL in each case. Moreover, the CC50 with HEL [6] was determined as 100 µg/mL (≈ 247 µM); in the test on CCRF-CEM it was 103 µg/mL (≈ 255 µM).
Take `O=C(OCCOCN1c2ccccc2C(=O)N(Cc2ccccc2)S1(=O)=O)c1ccccc1`: the IC50 with Human betaherpesvirus 5 [1] was 13 µg/mL (≈ 27.9 µM); with Human alphaherpesvirus 3 [3] it was > 20 µg/mL; with Human alphaherpesvirus 3 [5], > 20 µg/mL; with Human betaherpesvirus 5 [7], > 20 µg/mL; in the test with Human alphaherpesvirus 3 [8] it was 12 µg/mL (≈ 25.7 µM); in the test with Human alphaherpesvirus 3 [10], > 20 µg/mL. In the test with HEL [2], this compound gave an MCC of 50 µg/mL. Besides, the concentration giving a half-maximal response (EC50) in [4] and in [9] was > 40 µg/mL in each case. Besides, the figures for the CC50 with HEL [6] and in the test on CCRF-CEM were 17 µg/mL (≈ 36.4 µM) and 100 µg/mL (≈ 214 µM), respectively.
On to `O=C1c2ccccc2N(COCCO)S(=O)(=O)N1Cc1ccccc1`, for which the IC50 in the test on Human betaherpesvirus 5 [1] is > 20 µg/mL; in the test with Human alphaherpesvirus 3 [3], 43 µg/mL (≈ 119 µM); in the test on Human alphaherpesvirus 3 [5] it was > 50 µg/mL; with Human betaherpesvirus 5 [7], > 50 µg/mL; in the test with Human alphaherpesvirus 3 [8], > 20 µg/mL; with Human alphaherpesvirus 3 [10], 55 µg/mL (≈ 152 µM). Moreover, the MCC in the test with HEL [2] was > 50 µg/mL. In addition, the EC50 in test [4] and in test [9] was > 40 µg/mL each time. For the same compound, the CC50 in the test on HEL [6] is 125 µg/mL (≈ 345 µM); in the test with CCRF-CEM, 89 µg/mL (≈ 246 µM).
Consider `O=C1NS(=O)(=O)N(COCCO)c2ccccc21`, for which the IC50 with Human betaherpesvirus 5 [1], in the test on Human alphaherpesvirus 3 [3], in the test on Human alphaherpesvirus 3 [5], in the test with Human betaherpesvirus 5 [7], in the test on Human alphaherpesvirus 3 [8] and in the test with Human alphaherpesvirus 3 [10] was > 50 µg/mL throughout. Further, the MCC with HEL [2] was > 50 µg/mL. The EC50 in test [4] and in test [9] was > 40 µg/mL throughout. Besides, the figures for the CC50 with HEL [6] and with CCRF-CEM were 112 µg/mL (≈ 411 µM) and 15 µg/mL (≈ 55.1 µM), respectively.
Regarding `CCCOCN1c2ccccc2C(=O)NS1(=O)=O`, the half-maximal inhibitory concentration (IC50) in the test with Human betaherpesvirus 5 [1], with Human alphaherpesvirus 3 [3], in the test with Human alphaherpesvirus 3 [5], in the test with Human betaherpesvirus 5 [7], in the test with Human alphaherpesvirus 3 [8] and with Human alphaherpesvirus 3 [10] was > 50 µg/mL in each case. The MCC in the test on HEL [2] was > 50 µg/mL. Moreover, the EC50 in test [4] and in test [9] was > 40 µg/mL throughout. Further, the values for the half-maximal cytotoxic concentration (CC50) in the test with HEL [6] and in the test with CCRF-CEM were > 50 µg/mL and > 200 µg/mL, respectively.
Take `C#CCOCN1c2ccccc2C(=O)N(Cc2ccccc2)S1(=O)=O`: the IC50 was determined as 12 µg/mL (≈ 33.7 µM) with Human betaherpesvirus 5 [1]; 21 µg/mL (≈ 58.9 µM) with Human alphaherpesvirus 3 [3]; 24 µg/mL (≈ 67.3 µM) in the test on Human alphaherpesvirus 3 [5]; 12 µg/mL (≈ 33.7 µM) with Human betaherpesvirus 5 [7]; 13 µg/mL (≈ 36.5 µM) in the test with Human alphaherpesvirus 3 [8]; 11 µg/mL (≈ 30.9 µM) with Human alphaherpesvirus 3 [10]. Further, the MCC with HEL [2] is 50 µg/mL. In addition, the EC50 in test [4] and in test [9] was > 8 µg/mL each time. Further, the CC50 in the test on HEL [6] is > 50 µg/mL; in the test on CCRF-CEM it was 23 µg/mL (≈ 64.5 µM).
Turning to `O=C1c2ccccc2N(Cc2ccccc2)S(=O)(=O)N1COCc1ccccc1`, the IC50 in the test with Human betaherpesvirus 5 [1] is 3.5 µg/mL (≈ 8.57 µM); with Human alphaherpesvirus 3 [3], > 5 µg/mL; in the test on Human alphaherpesvirus 3 [5], > 5 µg/mL; in the test with Human betaherpesvirus 5 [7], 3.7 µg/mL (≈ 9.06 µM); in the test on Human alphaherpesvirus 3 [8] it was 3 µg/mL (≈ 7.34 µM); in the test with Human alphaherpesvirus 3 [10], > 5 µg/mL. This compound also showed an MCC in the test with HEL [2] of 20 µg/mL. The EC50 was determined as 20 µg/mL (≈ 49 µM) in [4] and 15 µg/mL (≈ 36.7 µM) in [9]. Also, the values for the CC50 in the test on HEL [6] and with CCRF-CEM were > 40 µg/mL and 100 µg/mL (≈ 245 µM), respectively.
As for `O=C1c2ccccc2N(COCc2ccccc2)S(=O)(=O)N1Cc1ccccc1`, the concentration for half-maximal inhibition (IC50) in the test with Human betaherpesvirus 5 [1] is 8 µg/mL (≈ 19.6 µM); with Human alphaherpesvirus 3 [3] it was 20 µg/mL (≈ 49 µM); in the test on Human alphaherpesvirus 3 [5], 20 µg/mL (≈ 49 µM); in the test with Human betaherpesvirus 5 [7] it was 11 µg/mL (≈ 26.9 µM); in the test on Human alphaherpesvirus 3 [8], > 5 µg/mL; in the test with Human alphaherpesvirus 3 [10], > 5 µg/mL. In addition, the MCC in the test with HEL [2] is > 50 µg/mL. Also, the EC50 in test [4] and in test [9] was > 8 µg/mL in each case. The CC50 is > 50 µg/mL with HEL [6] and 25 µg/mL (≈ 61.2 µM) with CCRF-CEM.
With `Nc1nc2c(ncn2COCCO)c(=O)[nH]1` [ACYCLOVIR], the MCC in the test with HEL [2] is > 50 µg/mL. Further, the CC50 with HEL [6] was > 200 µg/mL.
As for `Nc1nc2c(ncn2COC(CO)CO)c(=O)[nH]1` [GANCICLOVIR], the IC50 stood at 1.2 µg/mL (≈ 4.7 µM) in the test on Human betaherpesvirus 5 [1] and 1.9 µg/mL (≈ 7.44 µM) with Human betaherpesvirus 5 [7]. For the same compound, the MCC in the test on HEL [2] was > 50 µg/mL. Moreover, the CC50 with HEL [6] was > 50 µg/mL.
